We go through 8 molecules from ChEMBL document CHEMBL1125231, “Synthesis, peroxidating ability, and antineoplastic evaluation of 1-[(aminoalkyl)amino]-4-hydroxy-10-imino-9-anthracenones” (J Med Chem, 1991).

Converted amounts (≈) assume the structure as drawn.

For one assay, the system named is L1210. Description: Effective concentration against inhibition of L1210 mouse leukemia cells in tissue culture. Type of assay: functional, cell-based. An outline of the steps:
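L1210 mouse leukemia cells seeded at 0.05 × 10^6 cells/mL. Compounds, as hydrochlorides dissolved in 50% ethanol, added at four concentrations. Growth over 48 h measured by cellular protein content. EC50 taken as the concentration giving 50% inhibition of 48-h growth.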

Assay [1] is described as follows: The capacity to stimulate NADH oxidation was determined. Type of assay: functional. An outline of the steps: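 Cell-free NADH oxidation in 1 mL of 0.05 M Tris-HCl, pH 7.2, with 100 µM compound (hydrochloride), 100 µM NADH and 1 unit/mL NADH dehydrogenase. NADH consumption started by adding the enzyme. Rate expressed as µmol/min.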
Assay [2] relates to P388. Put plainly: In vivo inhibitory activity against P388 murine leukemia cells and the ratio of medium survival time expressed as percent of untreated controls (%T/C) at dose of 12.5 mg/kg (6/6*). Type of assay: functional, Mus musculus.
The subject of assay [3] is P388. Put plainly: In vivo inhibitory activity against P388 murine leukemia cells and the ratio of medium survival time expressed as percent of untreated controls (%T/C) at dose of 25 mg/kg (6/6*). Type of assay: functional, Mus musculus.
Assay [4] has as its system P388. Put plainly: In vivo inhibitory activity against P388 murine leukemia cells and the ratio of medium survival time expressed as percent of untreated controls (%T/C) at dose of 3.12 mg/kg (6/6*). Type of assay: functional, Mus musculus.
The test system of assay [5] is P388. Description: In vivo inhibitory activity against P388 murine leukemia cells and the ratio of medium survival time expressed as percent of untreated controls (%T/C) at dose of 6.25 mg/kg (6/6*). The class given is functional, Mus musculus.
Assay [6] relates to P388. Put plainly: In vivo inhibitory activity against P388 murine leukemia cells and the ratio of medium survival time expressed as percent of untreated controls (%T/C) at dose of 15 mg/kg (7/7*). The class given is functional, Mus musculus.
The subject of assay [7] is P388. Put plainly: In vivo inhibitory activity against P388 murine leukemia cells and the ratio of medium survival time expressed as percent of untreated controls (%T/C) at dose of 7.5 mg/kg (7/7*). Type of assay: functional, Mus musculus.
Assay [8] relates to P388. Description: In vivo inhibitory activity against P388 murine leukemia cells and the ratio of medium survival time expressed as percent of untreated controls (%T/C) at doses of 60,30mg/kg (7/7*). Type of assay: functional, Mus musculus.
Assay [9] concerns P388. Description: In vivo inhibitory activity against P388 murine leukemia cells and the ratio of medium survival time expressed as percent of untreated controls (%T/C) at dose of 3.78, 1.87 mg/kg (7/7*). The class given is functional, Mus musculus.
Assay [10] concerns P388. Put plainly: In vivo inhibitory activity against P388 murine leukemia cells and the ratio of medium survival time expressed as percent of untreated controls (%T/C) at dose of 10 mg/kg (7/7*). The class given is functional, Mus musculus.
Assay [11] deals with P388. Put plainly: In vivo inhibitory activity against P388 murine leukemia cells and the ratio of medium survival time expressed as percent of untreated controls (%T/C) at doses of 80,40,20mg/kg (7/7*). Type of assay: functional, Mus musculus.
For assay [12], the system named is P388. Put plainly: In vivo inhibitory activity against P388 murine leukemia cells and the ratio of medium survival time expressed as percent of untreated controls (%T/C) at dose of 2.5 mg/kg (7/7*). The class given is functional, Mus musculus.
For assay [13], the system named is P388. Put plainly: In vivo inhibitory activity against P388 murine leukemia cells and the ratio of medium survival time expressed as percent of untreated controls (%T/C) at dose of 5 mg/kg (7/7*). The class given is functional, Mus musculus.
Assay [14] has as its system P388. Put plainly: In vivo inhibitory activity against P388 murine leukemia cells and the ratio of medium survival time expressed as percent of untreated controls (%T/C) at dose of 10 mg/kg (6/6*). Type of assay: functional, Mus musculus.
The test system of assay [15] is P388. Description: In vivo inhibitory activity against P388 murine leukemia cells and the ratio of medium survival time expressed as percent of untreated controls (%T/C) at dose of 2.5 mg/kg (6/6*). Type of assay: functional, Mus musculus.
Assay [16] deals with P388. Put plainly: In vivo inhibitory activity against P388 murine leukemia cells and the ratio of medium survival time expressed as percent of untreated controls (%T/C) at dose of 20 mg/kg (6/6*). Type of assay: functional, Mus musculus.
For assay [17], the system named is P388. Put plainly: In vivo inhibitory activity against P388 murine leukemia cells and the ratio of medium survival time expressed as percent of untreated controls (%T/C) at dose of 80 mg/kg (5/6*). The class given is functional, Mus musculus.
Assay [18] concerns P388. Put plainly: In vivo inhibitory activity against P388 murine leukemia cells and the ratio of medium survival time expressed as percent of untreated controls (%T/C) at dose of 40 mg/kg (6/6*). Type of assay: functional, Mus musculus.
Assay [19] relates to P388. Put plainly: In vivo inhibitory activity against P388 murine leukemia cells and the ratio of medium survival time expressed as percent of untreated controls (%T/C) at dose of 5 mg/kg (6/6*). Type of assay: functional, Mus musculus.
In assay [20] the test system is P388. Put plainly: In vivo inhibitory activity against P388 murine leukemia cells and the ratio of medium survival time expressed as percent of untreated controls (%T/C) at dose of 12.5 mg/kg (7/7*). Type of assay: functional, Mus musculus.
Assay [21] deals with P388. Description: In vivo inhibitory activity against P388 murine leukemia cells and the ratio of medium survival time expressed as percent of untreated controls (%T/C) at dose of 25 mg/kg (7/7*). Type of assay: functional, Mus musculus.
Assay [22] relates to P388. Description: In vivo inhibitory activity against P388 murine leukemia cells and the ratio of medium survival time expressed as percent of untreated controls (%T/C) at doses of 6.25,3.12,1.56mg/kg (7/7*). The class given is functional, Mus musculus.
Assay [23] has as its system P388. Put plainly: In vivo inhibitory activity against P388 murine leukemia cells and the ratio of medium survival time expressed as percent of untreated controls (%T/C) at dose of 50 mg/kg (7/7*). The class given is functional, Mus musculus.
The test system of assay [24] is P388. Description: In vivo inhibitory activity against P388 murine leukemia cells and the ratio of medium survival time expressed as percent of untreated controls (%T/C) at dose of 80 mg/kg (7/7*). Type of assay: functional, Mus musculus.
Assay [25] relates to P388. Description: In vivo inhibitory activity against P388 murine leukemia cells and the ratio of medium survival time expressed as percent of untreated controls (%T/C) at doses of 10,5,2,5 mg/kg (7/7*). The class given is functional, Mus musculus.
Assay [26] concerns P388. Put plainly: In vivo inhibitory activity against P388 murine leukemia cells and the ratio of medium survival time expressed as percent of untreated controls (%T/C) at doses of 40,20mg/kg (7/7*). The class given is functional, Mus musculus.

Regarding `O=C1c2ccccc2C(=O)c2c(NCCNCCO)ccc(NCCNCCO)c21` [AMETANTRONE], in the assay with L1210, the EC50 (usually the concentration giving half of the maximal effect) was determined as 0.21 µg/mL (≈ 0.509 µM). This molecule had an NADH oxidation in assay [1] of 28.9 µM/min. Further, the T/C (in general, the ratio of treated to control) worked out at 300% in the assay with P388 [2], 200% with P388 [3], 190% with P388 [4] and 210% in the assay on P388 [5].
For the molecule `CN(C)CCNc1ccc(O)c2c1C(=O)c1ccccc1C2=O`, in the assay on L1210, the EC50 amounted to 0.33 µg/mL (≈ 1.06 µM). This molecule also returned an NADH oxidation in assay [1] of 25.7 µM/min. Also, the T/C in the assay with P388 [6] amounted to 109%; in the assay with P388 [7], 100%; in the assay on P388 [8] it was 117%; in the assay with P388 [9], 91%.
In the case of `N=C1c2ccccc2C(=O)c2c(NCCNCCO)ccc(O)c21`, in the assay on L1210, it took 1.43 µg/mL (≈ 4.4 µM) to reach a half-maximal effect (EC50). The molecule also gave an NADH oxidn in assay [1] of 19.3 µM/min. Besides, the T/C is given as 150% with P388 [10], 160% in the assay on P388 [11], 120% with P388 [12] and 130% in the assay with P388 [13].
In turn, `COc1cccc2c1C(=N)c1c(O)ccc(NCCNCCO)c1C2=O` yielded a 50% effective concentration (EC50) with L1210 of 2.8 µg/mL (≈ 7.88 µM).
`N=C1c2ccccc2C(=O)c2c(NCCN)ccc(O)c21` showed an EC50 in the assay with L1210 of 0.89 µg/mL (≈ 3.16 µM). In assay [1], this molecule came in with an NADH oxidn of 20.9 µM/min. Moreover, the T/C came out at 118% with P388 [14]; 100% in the assay with P388 [15]; 109% in the assay on P388 [16]; 55% in the assay on P388 [17]; 118% with P388 [18]; 109% in the assay with P388 [19].
`O=C1c2ccccc2C(=O)c2c(NCCNCCO)ccc(O)c21` registered an EC50 in the assay on L1210 of 0.27 µg/mL (≈ 0.827 µM). For the same molecule, the NADH oxidation in assay [1] came to 28.9 µM/min. In addition, the T/C in the assay with P388 [20] is listed as 109%; in the assay on P388 [21], 117%; in the assay on P388 [22], 100%; in the assay on P388 [23], 127%.
As for `CN(C)CCNc1ccc(O)c2c1C(=O)c1ccccc1C2=N`, it took 2.21 µg/mL (≈ 7.14 µM) to reach a half-maximal effect in the assay on L1210 (EC50). In [1], this molecule displayed an NADH oxidn of 17.7 µM/min. For the same molecule, the T/C in the assay with P388 [24] turned out to be 125%; with P388 [25] it was 92%; in the assay on P388 [26], 100%.
For `NCCNc1ccc(O)c2c1C(=O)c1ccccc1C2=O`, the response in the assay with L1210 was half-maximal at 0.24 µg/mL (≈ 0.85 µM) (EC50). In assay [1], this molecule had an NADH oxidation of 25.7 µM/min.
